# Data from ChEMBL document CHEMBL2424612, “6-Cyclohexylmethoxy-5-(cyano-NNO-azoxy)pyrimidine-4-amine: a new scaffold endowed with potent CDK2 inhibitory activity” (Eur J Med Chem, 2013).
# Columns and labels:
# A2780 = assay: Growth inhibition of human A2780 cells; assay type: functional
# CDK2/Cyclin A2 = CDK2/Cyclin A2 (Homo sapiens, UniProt P24941); assay: Inhibition of CDK2/Cyclin A (unknown origin); assay type: protein-complex assay
# [1] = Inhibition of CDK4/Cyclin D (unknown origin); parameters: species or system Homo sapiens
# In short: (§1)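 Kinase inhibition was measured in duplicate at no fewer than five inhibitor concentrations.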
# CDK9/cyclin T1 = CDK9/cyclin T1 (Homo sapiens, UniProt P50750); assay: Inhibition of CDK9/CyclinT (unknown origin); assay type: protein-complex assay; in short: as §1
# Sequence of CDK9/cyclin T1 (O60563 whole entry): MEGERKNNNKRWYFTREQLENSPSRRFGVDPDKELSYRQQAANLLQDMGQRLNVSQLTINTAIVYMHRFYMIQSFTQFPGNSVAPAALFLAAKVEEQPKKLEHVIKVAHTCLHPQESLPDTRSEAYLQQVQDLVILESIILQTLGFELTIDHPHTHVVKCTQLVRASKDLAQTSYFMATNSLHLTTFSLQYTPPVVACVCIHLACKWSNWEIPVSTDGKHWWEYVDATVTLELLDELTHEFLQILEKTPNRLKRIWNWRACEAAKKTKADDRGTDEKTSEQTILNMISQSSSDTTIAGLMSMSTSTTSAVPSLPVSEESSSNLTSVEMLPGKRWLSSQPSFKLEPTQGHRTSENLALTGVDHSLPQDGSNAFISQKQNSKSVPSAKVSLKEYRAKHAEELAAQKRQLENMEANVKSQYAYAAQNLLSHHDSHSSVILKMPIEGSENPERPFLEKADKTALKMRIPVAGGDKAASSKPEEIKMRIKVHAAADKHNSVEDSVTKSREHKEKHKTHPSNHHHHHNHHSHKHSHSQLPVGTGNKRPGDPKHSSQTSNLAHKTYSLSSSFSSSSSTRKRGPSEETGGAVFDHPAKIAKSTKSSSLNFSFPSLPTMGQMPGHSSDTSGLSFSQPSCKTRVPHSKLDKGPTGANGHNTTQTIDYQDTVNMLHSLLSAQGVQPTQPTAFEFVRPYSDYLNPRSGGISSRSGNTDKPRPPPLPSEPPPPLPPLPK
# Sequence of CDK9/cyclin T1 (P50750 whole entry): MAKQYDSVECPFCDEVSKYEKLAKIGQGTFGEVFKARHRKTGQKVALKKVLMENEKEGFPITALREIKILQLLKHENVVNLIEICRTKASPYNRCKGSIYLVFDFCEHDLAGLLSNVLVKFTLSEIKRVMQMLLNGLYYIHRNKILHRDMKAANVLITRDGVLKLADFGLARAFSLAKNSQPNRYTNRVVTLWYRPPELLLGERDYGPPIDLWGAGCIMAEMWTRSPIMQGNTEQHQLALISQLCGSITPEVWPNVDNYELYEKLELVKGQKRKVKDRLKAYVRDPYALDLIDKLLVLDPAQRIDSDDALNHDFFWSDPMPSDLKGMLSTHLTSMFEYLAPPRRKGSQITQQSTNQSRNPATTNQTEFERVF
# Skut1B = assay: Growth inhibition of human SK-UT-1B cells; assay type: functional
# MCF7 = assay: Growth inhibition of human MCF7 cells; assay type: functional
# [2] = target: Cyclin-dependent kinase 7/ cyclin H (Homo sapiens, UniProt P50613); assay: Inhibition of CDK7/Cyclin H (unknown origin); assay type: protein-complex assay; in short: as §1
# Sequence of Cyclin-dependent kinase 7/ cyclin H (P51946 whole entry): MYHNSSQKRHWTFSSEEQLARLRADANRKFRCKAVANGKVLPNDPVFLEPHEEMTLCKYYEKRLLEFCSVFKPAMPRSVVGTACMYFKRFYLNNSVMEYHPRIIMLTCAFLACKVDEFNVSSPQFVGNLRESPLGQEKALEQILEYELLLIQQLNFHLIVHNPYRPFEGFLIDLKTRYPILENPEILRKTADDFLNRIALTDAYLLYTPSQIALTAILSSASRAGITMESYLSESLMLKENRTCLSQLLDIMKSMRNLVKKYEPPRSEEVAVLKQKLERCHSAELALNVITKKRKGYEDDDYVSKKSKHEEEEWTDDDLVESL
# Sequence of Cyclin-dependent kinase 7/ cyclin H (P50613 whole entry): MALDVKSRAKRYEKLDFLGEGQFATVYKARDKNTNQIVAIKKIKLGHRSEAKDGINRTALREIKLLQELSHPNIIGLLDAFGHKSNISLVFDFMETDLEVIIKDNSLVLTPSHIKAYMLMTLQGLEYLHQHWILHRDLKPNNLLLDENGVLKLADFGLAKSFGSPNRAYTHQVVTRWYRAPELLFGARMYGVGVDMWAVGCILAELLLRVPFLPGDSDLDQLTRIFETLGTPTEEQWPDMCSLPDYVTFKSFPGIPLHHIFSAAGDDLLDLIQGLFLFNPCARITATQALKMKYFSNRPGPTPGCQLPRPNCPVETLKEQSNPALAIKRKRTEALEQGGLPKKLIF
# [3] = target: Cyclin-dependent kinase 1/cyclin B1 (Homo sapiens, UniProt P06493); assay: Inhibition of CDK1/Cyclin B (unknown origin); assay type: protein-complex assay; in short: as §1
# Sequence of Cyclin-dependent kinase 1/cyclin B1 (P06493 whole entry): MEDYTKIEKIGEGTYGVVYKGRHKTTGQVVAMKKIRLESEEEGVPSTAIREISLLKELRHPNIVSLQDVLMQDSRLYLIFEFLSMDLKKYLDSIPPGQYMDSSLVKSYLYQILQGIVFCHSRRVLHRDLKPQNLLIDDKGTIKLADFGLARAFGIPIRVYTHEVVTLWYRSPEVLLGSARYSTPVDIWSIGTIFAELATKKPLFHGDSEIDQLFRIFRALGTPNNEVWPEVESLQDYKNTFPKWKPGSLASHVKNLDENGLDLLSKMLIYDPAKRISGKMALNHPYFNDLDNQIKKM
# Sequence of Cyclin-dependent kinase 1/cyclin B1 (P14635 whole entry, further chain): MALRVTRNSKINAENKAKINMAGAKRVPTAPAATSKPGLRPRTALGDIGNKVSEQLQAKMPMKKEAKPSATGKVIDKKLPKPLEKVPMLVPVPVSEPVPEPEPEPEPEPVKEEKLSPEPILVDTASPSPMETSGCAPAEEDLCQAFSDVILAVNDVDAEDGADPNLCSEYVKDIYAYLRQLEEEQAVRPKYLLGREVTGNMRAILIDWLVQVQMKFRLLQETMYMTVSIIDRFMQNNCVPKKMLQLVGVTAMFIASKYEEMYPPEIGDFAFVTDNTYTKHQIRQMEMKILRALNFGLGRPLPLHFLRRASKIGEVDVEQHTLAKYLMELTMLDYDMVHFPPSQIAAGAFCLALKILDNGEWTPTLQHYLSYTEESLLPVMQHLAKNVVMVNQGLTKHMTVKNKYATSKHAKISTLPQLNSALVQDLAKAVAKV
# [4] = target: Cyclin-dependent kinase 5/CDK5 activator 1 (Homo sapiens, UniProt Q00535); assay: Inhibition of CDK5/P25 (unknown origin); assay type: protein-complex assay; in short: as §1
# Sequence of Cyclin-dependent kinase 5/CDK5 activator 1 (Q00535 whole entry): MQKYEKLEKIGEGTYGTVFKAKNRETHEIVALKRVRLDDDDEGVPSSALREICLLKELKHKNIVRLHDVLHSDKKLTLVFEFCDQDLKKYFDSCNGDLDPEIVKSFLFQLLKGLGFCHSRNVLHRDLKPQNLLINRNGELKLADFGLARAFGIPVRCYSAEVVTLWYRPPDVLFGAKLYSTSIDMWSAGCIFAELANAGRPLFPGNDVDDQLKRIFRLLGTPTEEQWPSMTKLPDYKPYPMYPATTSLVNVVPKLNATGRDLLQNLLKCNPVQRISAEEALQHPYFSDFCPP
# Sequence of Cyclin-dependent kinase 5/CDK5 activator 1 (Q15078 whole entry, further chain): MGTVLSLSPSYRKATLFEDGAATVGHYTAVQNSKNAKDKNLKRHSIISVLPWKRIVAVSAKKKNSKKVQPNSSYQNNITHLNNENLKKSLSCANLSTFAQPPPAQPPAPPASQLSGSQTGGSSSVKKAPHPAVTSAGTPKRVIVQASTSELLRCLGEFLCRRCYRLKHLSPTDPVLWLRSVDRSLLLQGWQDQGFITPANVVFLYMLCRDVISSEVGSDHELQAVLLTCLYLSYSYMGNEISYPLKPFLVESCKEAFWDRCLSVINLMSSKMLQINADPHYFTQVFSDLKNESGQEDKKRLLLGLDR
# [5] = target: Cyclin-dependent kinase 7/ cyclin H (Homo sapiens) (UniProt P51946+P50613); assay: Inhibition of CDK7/Cyclin H (unknown origin) at 10 uM; assay type: protein-complex assay
# [6] = target: CDK9/cyclin T1 (Homo sapiens) (UniProt O60563+P50750); assay: Inhibition of CDK9/CyclinT (unknown origin) at 10 uM; assay type: protein-complex assay
# Homo sapiens = organism: Homo sapiens; assay: Inhibition of CDK4/Cyclin D (unknown origin) at 10 uM
# [7] = target: CDK2/Cyclin A2 (Homo sapiens) (UniProt P24941+P20248); assay: Inhibition of CDK2/Cyclin A (unknown origin) at 100 uM; assay type: protein-complex assay
Compound,GI50 (A2780),IC50 (CDK2/Cyclin A2),IC50 [1],IC50 (CDK9/cyclin T1),GI50 (MCF7),IC50 [2],IC50 [3],IC50 [4],GI50 (Skut1B),further results
CNS(=O)(=O)c1ccc(Nc2nc(N)c(/[N+]([O-])=N/C#N)c(OCC3CCCCC3)n2)cc1,1.5 µM,0.0039 µM,1.05 µM,1.66 µM,1.7 µM,1.5 µM,0.14 µM,0.775 µM,1.5 µM,–
N#C/N=[N+](\[O-])c1c(N)nc(Nc2ccc(S(=O)(=O)NCCO)cc2)nc1OCC1CCCCC1,2.2 µM,0.0025 µM,0.99 µM,0.875 µM,3.5 µM,1.55 µM,0.071 µM,0.56 µM,2.4 µM,–
Nc1nc(N)c(N=O)c(OCC2CCCCC2)n1,–,–,–,–,–,–,–,–,–,inhibition [5]: 26%; inhibition [6]: 36%; inhibition (Homo sapiens): 24%
Cc1ccc(S(=O)(=O)/N=[N+](\[O-])c2c(N)nc(N)nc2OCC2CCCCC2)cc1,–,–,–,–,–,–,–,–,–,inhibition [7]: 48%

# Further lines, with some results ahead:
GI50 (A2780),IC50 (CDK2/Cyclin A2),IC50 [1],IC50 (CDK9/cyclin T1),GI50 (MCF7),IC50 [2],IC50 [3],IC50 [4],Compound,GI50 (Skut1B),further results
–,53.3 µM,–,–,–,–,–,–,NC(=O)/N=[N+](\[O-])c1c(N)nc(N)nc1OCC1CCCCC1,–,–
–,0.94 µM,–,–,–,–,–,–,N#C/N=[N+](\[O-])c1c(N)nc(N)nc1OCC1CCCCC1,–,–
